Laboratory results reported in paper PMC11522000 (Nature Microbiology, 2024).
In brackets after ≈: the same amount, converted by molar mass. Several values for one entry are separate records, joined by “and”; a condition that tells them apart may be missing. Equal entries are not always repeated. Entries after “also recorded” stand apart in the source; their conditions may differ. Where two headings read alike, the source gives them in different places.

Columns and labels:
[1] = target: CYP2D6 (Homo sapiens, UniProt P10635); assay: CYP450 reversible inhibition; format: in vitro ADME
CYP2D6, sequence (P10635 whole entry): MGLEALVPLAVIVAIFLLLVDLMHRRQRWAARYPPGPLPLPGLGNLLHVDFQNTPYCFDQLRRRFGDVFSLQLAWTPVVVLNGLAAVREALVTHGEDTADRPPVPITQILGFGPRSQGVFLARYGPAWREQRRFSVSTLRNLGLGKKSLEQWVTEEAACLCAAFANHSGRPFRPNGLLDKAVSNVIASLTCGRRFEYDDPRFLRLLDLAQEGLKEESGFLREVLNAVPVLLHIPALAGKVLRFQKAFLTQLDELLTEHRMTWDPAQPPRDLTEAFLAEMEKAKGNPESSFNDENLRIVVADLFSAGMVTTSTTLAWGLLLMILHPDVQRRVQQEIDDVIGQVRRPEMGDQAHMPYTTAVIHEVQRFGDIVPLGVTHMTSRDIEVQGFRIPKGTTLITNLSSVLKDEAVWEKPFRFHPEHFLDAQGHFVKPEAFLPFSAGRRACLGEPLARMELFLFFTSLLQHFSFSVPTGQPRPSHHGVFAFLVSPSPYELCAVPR

[2] = test system: 3T3 fibroblast cells; assay: In vitro 3T3 NRU phototoxicity test; format: cell-based
Outline: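 This followed OECD 432. 3T3 fibroblasts in 96-well plates were exposed to a concentration range of test compound, up to its solubility limit in HBSS, and viability was read by neutral red uptake.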

[3] = High-throughput equilibrium solubility; format: physicochemical; conditions: thermodynamic from solid
Outline: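 Equilibrium solubility was measured by a miniaturized shake-flask method with HPLC quantification.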

[4] = test system: Salmonella typhimurium strains TA98 and TA100; assay: Mini-Ames
Outline: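 Histidine-auxotrophic S. typhimurium TA98 and TA100 were exposed to test compound with and without rat liver S9.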

[5] = test system: CpPI(4)K::Y705A:Y907A; assay: PI; format: biochemical, C. parvum
Outline: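 Enzyme was pre-incubated with compound for 5 min at room temperature. The reaction was started with substrate mix at twice final strength (PI, ATP, Tris-HCl pH 7.5, DTT, 0.05% Triton X-100, MnCl2) and run 50 min at room temperature. ADP was measured by ADP-Glo luminescence. IC50s came from in-plate duplicate 10-point 3-fold dilutions, with DMSO and reference-inhibitor controls. The C. parvum enzymes (wild type and mutants) were full-length proteins expressed from baculovirus in Sf21 cells.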

[6] = target: hERG potassium channel (Homo sapiens, UniProt Q12809); assay: hERG Q-Patch; format: cell-based
hERG potassium channel, sequence (Q12809 whole entry): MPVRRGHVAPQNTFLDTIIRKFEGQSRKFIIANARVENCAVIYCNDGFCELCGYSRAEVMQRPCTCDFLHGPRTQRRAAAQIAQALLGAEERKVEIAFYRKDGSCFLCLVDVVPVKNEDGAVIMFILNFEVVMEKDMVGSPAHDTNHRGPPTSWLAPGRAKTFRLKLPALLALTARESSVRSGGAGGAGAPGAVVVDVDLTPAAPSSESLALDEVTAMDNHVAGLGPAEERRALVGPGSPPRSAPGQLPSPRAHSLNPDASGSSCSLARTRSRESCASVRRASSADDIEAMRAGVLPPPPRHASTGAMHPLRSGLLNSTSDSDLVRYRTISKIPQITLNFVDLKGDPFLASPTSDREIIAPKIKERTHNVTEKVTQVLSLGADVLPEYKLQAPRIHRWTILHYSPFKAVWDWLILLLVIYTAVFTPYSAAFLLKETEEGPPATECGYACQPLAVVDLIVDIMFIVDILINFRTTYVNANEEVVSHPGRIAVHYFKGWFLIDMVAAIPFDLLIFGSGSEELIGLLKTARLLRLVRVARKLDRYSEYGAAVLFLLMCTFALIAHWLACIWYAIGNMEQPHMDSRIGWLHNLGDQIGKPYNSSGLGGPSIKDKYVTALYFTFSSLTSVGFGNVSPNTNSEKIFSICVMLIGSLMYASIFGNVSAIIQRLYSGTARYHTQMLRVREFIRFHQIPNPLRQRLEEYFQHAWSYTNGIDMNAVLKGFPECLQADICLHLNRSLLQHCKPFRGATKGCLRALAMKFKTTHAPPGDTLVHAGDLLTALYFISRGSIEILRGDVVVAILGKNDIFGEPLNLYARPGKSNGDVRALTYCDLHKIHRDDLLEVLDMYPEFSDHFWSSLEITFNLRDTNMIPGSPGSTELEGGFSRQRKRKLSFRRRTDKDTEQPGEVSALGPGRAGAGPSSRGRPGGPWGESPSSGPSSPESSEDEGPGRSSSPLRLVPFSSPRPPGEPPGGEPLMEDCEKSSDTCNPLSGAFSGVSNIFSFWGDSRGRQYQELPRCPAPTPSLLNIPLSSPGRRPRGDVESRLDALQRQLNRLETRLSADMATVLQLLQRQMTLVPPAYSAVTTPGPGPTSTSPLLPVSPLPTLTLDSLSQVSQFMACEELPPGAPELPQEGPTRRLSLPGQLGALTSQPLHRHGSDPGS
Outline: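 hERG potassium current was recorded at near-physiological temperature in stably transfected mammalian cells expressing hERG. The test compound was applied as a 4-point dose response spanning 1–30.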

[7] = Plasma protein binding; format: in vitro ADME; conditions: dog
[8] = target: hERG (Homo sapiens, UniProt Q12809); assay: hERG binding assay
hERG, sequence (Q12809 whole entry): as above
Outline: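 Binding was measured in hERG-expressing HEK293 cells. Concentration-response curves were typically 6-point, spanning 0.37 to 30.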

[9] = test system: rat reticulocytes; assay: In vivo rat peripheral blood micronucleus assay
Outline: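 Peripheral blood was taken on days 3 and 15, in randomized order, from animals in the 2-week rat toxicology study. Micronucleated reticulocytes were counted by flow cytometry.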

[10] = Hepatocytes metabolic stability; format: in vitro ADME; conditions: human
Outline: (§1)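 Test compound was incubated with liver microsomes or hepatocytes of each species, and parent depletion was quantified by LC-MS/MS. From this, in vitro half-life and intrinsic clearance were derived, along with predicted metabolic clearance and hepatic extraction ratio.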

[11] = test system: HepG2; assay: Cytotoxicity assay; format: cell-based, human
[12] = Hepatocytes metabolic stability; format: in vitro ADME; conditions: mouse; for half-life / hepatocyte CLint: hepatocytes
Outline: as §1

[13] = Plasma protein binding; format: in vitro ADME; conditions: human
[14] = test system: C. parvum; assay: Mouse efficacy study; format: in vivo, C57BL/6 IFN-γ-knockout mice; conditions: for log reduction in oocyst shedding / log reduction in faecal oocyst shedding: IFN-γ KO mouse, 5 days; for log reduction in faecal oocyst shedding: 10 mg kg^−1 oral
[15] = target: CYP3A4 (Homo sapiens, UniProt P08684); assay: CYP3A4 time-dependent inhibition; format: in vitro ADME
CYP3A4, sequence (P08684 whole entry): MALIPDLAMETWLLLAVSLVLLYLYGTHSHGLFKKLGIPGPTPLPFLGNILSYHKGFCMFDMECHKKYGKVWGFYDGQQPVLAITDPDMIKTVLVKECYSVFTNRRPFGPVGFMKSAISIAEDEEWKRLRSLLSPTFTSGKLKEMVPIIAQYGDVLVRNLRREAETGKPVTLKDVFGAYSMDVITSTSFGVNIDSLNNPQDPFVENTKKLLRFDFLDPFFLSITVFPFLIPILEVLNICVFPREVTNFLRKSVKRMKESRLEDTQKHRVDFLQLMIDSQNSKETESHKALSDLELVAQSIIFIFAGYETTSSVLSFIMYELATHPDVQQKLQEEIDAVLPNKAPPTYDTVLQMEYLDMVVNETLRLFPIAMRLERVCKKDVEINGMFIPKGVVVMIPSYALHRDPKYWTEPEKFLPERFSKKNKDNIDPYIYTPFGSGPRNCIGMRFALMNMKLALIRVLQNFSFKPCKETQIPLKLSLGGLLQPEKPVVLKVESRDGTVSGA

[16] = Plasma stability; format: in vitro ADME; conditions: mouse
Outline: (§2)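 Test compound was added to plasma and incubated at 37 °C in a shaking water bath, with samples taken at sequential timepoints. Samples were quenched with ice-cold acetonitrile and analysed by LC-MS/MS, and half-life was calculated from the depletion rate.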

[17] = Hepatocytes metabolic stability; format: in vitro ADME; conditions: dog
Outline: as §1

[18] = Plasma stability; format: in vitro ADME; conditions: rat
Outline: as §2

[19] = target: HsPI(4)K (Homo sapiens, UniProt Q9UBF8); assay: PI; format: biochemical; conditions: for IC50: HsPI(4)K IC50, 3 μM ATP
HsPI(4)K, sequence (Q9UBF8 523-816 limits assumed): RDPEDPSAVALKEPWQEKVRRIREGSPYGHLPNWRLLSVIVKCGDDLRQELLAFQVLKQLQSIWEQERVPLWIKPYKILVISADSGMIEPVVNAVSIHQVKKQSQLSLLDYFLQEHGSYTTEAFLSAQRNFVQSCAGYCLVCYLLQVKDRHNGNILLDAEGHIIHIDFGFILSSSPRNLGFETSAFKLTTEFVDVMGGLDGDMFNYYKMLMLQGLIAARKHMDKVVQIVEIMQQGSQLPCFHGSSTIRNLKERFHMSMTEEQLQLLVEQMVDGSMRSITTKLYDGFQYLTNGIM

[20] = MDCK Low Efflux permeability; format: in vitro ADME; conditions: dog
[21] = test system: C. hominis; assay: Cytopathic effect; format: cell-based, Cryptosporidium hominis; conditions: HCT-8, 48 h, read-out: Ch CPE EC50
Outline: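 HCT-8 cells were grown at 37 °C, 5% CO2 in RPMI-1640 with 10% heat-inactivated FBS. Oocysts were excysted in 10 mM HCl/HBSS for 10 min at 37 °C, then in 2 mM sodium taurocholate in L-15/UltraCULTURE medium for 5 min. Infected cells were seeded onto pre-spotted compound (10-point, 3-fold dilution; DMSO and reference-inhibitor controls) and incubated 48 h. Cells were then lysed for a viability read-out, and concentration-response curves were fitted.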

[22] = Liver microsomes metabolic stability; format: in vitro ADME; conditions: rat
Outline: as §1

[23] = Stability in intestinal S9 fraction; format: in vitro ADME; conditions: mouse
Outline: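 Test compound added to intestinal S9 fraction of each species to start the reaction. Incubated in a shaking water bath at 37 °C, with samples taken at sequential timepoints. Samples quenched with ice-cold acetonitrile and analysed by LC-MS/MS. Half-life calculated from the rate of parent compound depletion.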

Compound	IC50 [1]	Phototoxicity [2]	Phototoxicity PIF value [2]	Mini-AMES [4]	loss of potency against CpPI(4)K::Y705A:Y907A mutant compared with wild-type [5]	IC50 [6]	IC50 [8]	In vivo rat reticulocytes MN induction [9]	half-life ([10]; hepatocytes)	SI (selectivity index) HepG2 CC50 / C. parvum EC50 ratio [11]	Hepatocytes ER [12]	half-life [12]	hepatocyte CLint [12]	log reduction in faecal oocyst shedding [14]	Time dependent inhibition 3A4 [15]	Hepatocytes ER [17]	half-life [18]	IC50 [19]	Papp A→B [20]	Microsomal ER [22]	also measured
CNC(=O)c1ccc(-c2cnn3ccc(C(=O)N(C)c4ccc(Cl)c(C(=O)OC)c4)cc23)cc1 [EDI048, methyl 2-chloro-5-(N-methyl-3-(4-(methylcarbamoyl)phenyl)pyrazolo[1,5-a]pyridine-5-carboxamido)benzoate]	> 25 µM	Negative	1.8	Negative	35–200 ×	8.3 µM	> 30 µM	Negative	< 3 min	> 100	93%	2.8 min	> 250 µL/min/1e6 cells	> 3 log and 3.1 log	Weak positive	83%	11.6 min	1.03 ± 0.47 µM	9.71 ×10⁻⁶ cm/s	96%	solubility ([3]; FaSSIF, Solubility FaSSIF): 198 µM (≈ 94.4 µg/mL); solubility ([3]; pH 6.8, aqueous buffer, Solubility pH 6.8, pH 6.8): 54 µM (≈ 25.8 µg/mL); fraction unbound ([7]; plasma): 0.061; hepatocyte CLint ([10]; hepatocytes): > 231 µL/min/1e6 cells; selectivity ratio at 96 h ([11]; human, HepG2 cells (ATCC CRL-10741)): > 500; CC50 ([11]; read-out: HepG2 CC50, 96 h): 28.1 µM; fraction unbound ([13]; plasma): 0.045; log reduction in oocyst shedding ([14]; 1 mg kg^−1 oral once daily): 0.3 log; log reduction in oocyst shedding ([14]; 3 mg kg^−1 oral once daily): 1.1 log; KI (inactivation) ([15]; human): 2.1 µM; half-life ([16]; Plasma T1/2, mouse plasma): 15.3 min; half-life ([16]; Plasma T1/2, rodent plasma): 12 to 15 min; hepatocyte CLint ([17]; hepatocytes): 28.5 µL/min/1e6 cells; selectivity for Cryptosporidium PI(4)K over HsPI(4)K [19]: > 300 fold and 300 fold; EC50 ([21]; Cryptosporidium hominis): 0.05 ± 0.001 µM; microsomal CLint ([22]; liver microsomes): > 700 µL/min/mg; half-life [23]: 45 min
CN(C(=O)c1ccn2ncc(-c3ccc(C(N)=O)cc3)c2c1)c1ccc(C#N)cn1 [KDU731, 3–(4-carbamoylphenyl)-N-(5-cyanopyridin-2-yl)-N-methylpyrazolo [1,5-a]pyridine-5-carboxamide, reference compound]	> 50 µM	Negative	3.1	Negative	35–200 ×	23 µM	> 30 µM	induce micronuclei; also recorded: Positive	57.9 min	> 100	18%	> 175 min	< 4 µL/min/1e6 cells	~ 3 log	Negative	10%	> 120 min	1.93 ± 1.08 µM	12.1 ×10⁻⁶ cm/s	47%	solubility ([3]; FaSSIF): 48 µM (≈ 19 µg/mL); solubility ([3]; pH 6.8, aqueous buffer): 19 µM (≈ 7.53 µg/mL); % Plasma protein binding [7]: 70.8%; Hepatocytes ER [10]: 60%; Hepatocytes clearance [10]: 12 μl/min/million cells; % Plasma protein binding [13]: 79.1%; effect of intravenous injection on parasite load ([14]; i.v. 1 mg kg^−1, exposure similar to oral): negligible effects on the parasite load; half-life [16]: 85.2 min; EC50 ([21]; C. hominis): 0.13 µM; microsomal CLint [22]: 29 µL/min/mg; half-life [23]: > 240 min
